Experiment: Toxicity liver stage against HepG2, at 10uM
Type: cell-based
Design: test concentration 10 uM, cell line HepG2-A16-CD81EGFP
Conditions: human, HepG2-A16-CD81EGFP cells; read-out: INHIBITION
In short: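 Uninfected HepG2-A16-CD81EGFP cells, 3 × 10^3 per well, 1536-well, plated on prespotted compound at 10 μM final, parasite-free screening media added to match infected plates; puromycin 10 μM positive, DMSO 0.5% negative; run in parallel with 48 h PbLuc assay at 37 °C, 5% CO2; viability by CellTiter-Glo luminescence, normalized to controls.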

CN(C1CCCCC1)S(=O)(=O)NCC1Cc2ccccc2O1 (centres undefined)
cytotoxicity at 10 µM: 4.19%

Cc1ccc(CN2CCc3c(C(=O)N(C)C)nn(C)c3C2)s1
cytotoxicity at 10 µM: -12.4%

CCn1cc(NC(=O)NCc2ccc(CO)c(F)c2)cn1
cytotoxicity at 10 µM: 8.69%

Cc1nc2c(c(NCc3cnc4c(c3)CCC4)n1)CNC2
cytotoxicity at 10 µM: -3.57%

CC(C)n1cc(N2CC(C(=O)N3CCC(C(N)=O)CC3)CC2=O)cn1 (centres undefined)
cytotoxicity at 10 µM: -4.51%

Cc1cccc(OCC2CCCN(C(=O)Cn3ccccc3=O)C2)c1 (centres undefined)
cytotoxicity at 10 µM: -0.503%

CSc1cc2c(cc1NC(=O)NCc1ccncc1)OCCO2
cytotoxicity at 10 µM: 7.55%

COc1ccccc1CCNC(=O)CNCC1CN(C)CCO1 (centres undefined)
cytotoxicity at 10 µM: 1.49%

CN(Cc1cnc(N)nc1)C(=O)c1coc(COc2cccc(F)c2)n1
cytotoxicity at 10 µM: 0.998%

Cc1nc2cc(-c3nccn3C)nn2c(N2CCCC(CO)C2)c1C (centres undefined)
cytotoxicity at 10 µM: -4.38%

CC(C)c1ccc(OCC(=O)N(C)C)cc1
cytotoxicity at 10 µM: -2.82%

COCc1noc(CC2CN(c3ncnc4sc(C)c(C)c34)CCO2)n1 (centres undefined)
cytotoxicity at 10 µM: -0.649%

CC(C(=O)N1CCCN(Cc2ccc(C#N)cc2)CC1)n1cncn1 (centres undefined)
cytotoxicity at 10 µM: 2.6%

CCN(Cc1noc(C(C)C)n1)Cc1ccc(C#N)cc1F
cytotoxicity at 10 µM: -2.48%

CC(=O)N1CCN(C(=O)c2csc(-c3ccc(C)cc3C)n2)CC1
cytotoxicity at 10 µM: -18.8%

Cc1nc(Nc2ncccn2)cc(C2CN(C(=O)c3cccnc3)C2)n1
cytotoxicity at 10 µM: 4.42%

CNC(=O)NC(=O)C(C)N1CCC(c2c[nH]c3ccc(OC)cc23)CC1 (centres undefined)
cytotoxicity at 10 µM: 12.5%

Cc1ccc(C(=O)NCC(C)Cn2cccn2)c(=O)[nH]1 (centres undefined)
cytotoxicity at 10 µM: 3.14%

Cc1cc(OCC(=O)N2CCCC(c3noc(C(C)C)n3)C2)no1 (centres undefined)
cytotoxicity at 10 µM: -4.56%

Cc1nccn1CCC1CCCCN1Cc1ccncc1 (centres undefined)
cytotoxicity at 10 µM: 35.2%

CCOc1ccc(CN2C(=O)CC(CC)(CC)C2=O)nc1
cytotoxicity at 10 µM: 5.73%

N#Cc1c[nH]nc1NCc1ccc2c(c1)OCO2
cytotoxicity at 10 µM: -8.75%

Cc1n[nH]c(C2CN(C(=O)COCC(F)(F)F)CCO2)n1 (centres undefined)
cytotoxicity at 10 µM: 1.26%

COc1cccc(Cn2cc(N3C(=O)[C@H]4CCCC[C@H]4C3=O)cn2)c1
cytotoxicity at 10 µM: -11.9%

CC(C)(C)C(O)CN1CCN(Cc2ccc(C#N)cc2)CC1 (centres undefined)
cytotoxicity at 10 µM: -8.88%

Oc1cccc(CNCC2CCCO2)c1 (centres undefined)
cytotoxicity at 10 µM: -1.37%

COCCS(=O)(=O)Nc1cc(Cl)ccn1
cytotoxicity at 10 µM: 2.62%

COc1c(CNC2CCC(O)CC2)c(C(C)C)nn1C (centres undefined)
cytotoxicity at 10 µM: -6.59%

Cc1cc(NC(=O)NCC(O)c2ccc(F)cc2)n(C)n1 (centres undefined)
cytotoxicity at 10 µM: -2.69%

CC(=O)N(C)CC(=O)Nc1ccc(C)cc1OCc1ccccc1
cytotoxicity at 10 µM: 2.22%

Cc1ccc(C)c(-n2nnnc2SCN2CCCCC2=O)c1
cytotoxicity at 10 µM: -47.3%

CN(C)CCCN(Cc1cnn(C)c1)Cc1ccco1
cytotoxicity at 10 µM: 2.36%

Cc1cc(CN2CCC(CNC(=O)c3ccc(O)c(Cl)c3)C2)[nH]n1 (centres undefined)
cytotoxicity at 10 µM: 13.3%

COc1ccc(CN(C)CC(=O)c2ccc3[nH]c(=O)[nH]c3c2)cc1F
cytotoxicity at 10 µM: 8.51%

COC[C@@H]1CC[C@H]2[C@H](CCN2S(=O)(=O)c2ccc(C)cc2)O1
cytotoxicity at 10 µM: -1.05%

Cc1ncsc1C(=O)N(Cc1cccs1)C1CC1
cytotoxicity at 10 µM: -6.13%

FC(F)(F)c1ccnc(N2CCCOCC2)c1
cytotoxicity at 10 µM: -1.41%

NC(=O)C1CCN(C(=O)NCc2ccccc2Cn2cncn2)CC1
cytotoxicity at 10 µM: 3.98%

O=C(N[C@@H]1CCC[C@@H](N2CCOCC2)[C@@H]1O)c1cc2ccccc2[nH]1
cytotoxicity at 10 µM: -26.9%

OC(CNc1ccc(Cl)cn1)CN1CCOCC1 (centres undefined)
cytotoxicity at 10 µM: 4.15%

COC(=O)C(c1cc(F)ccc1F)N(C)C(=O)c1cnc(C)cn1 (centres undefined)
cytotoxicity at 10 µM: 0.111%

CN(C)CCCNCC1CCOC(C)(C)C1 (centres undefined)
cytotoxicity at 10 µM: -8.02%

Cc1ccc(C(=O)N(C)S(C)(=O)=O)cc1Cl
cytotoxicity at 10 µM: -46.5%

Cc1sc2c(C3CCCNC3)nc(Nc3cccc(F)c3)n2c1C (centres undefined)
cytotoxicity at 10 µM: 1.24%

COc1ccccc1N1CCN(Cc2ncc(C)c(OC)c2C)CC1=O
cytotoxicity at 10 µM: 6.18%

CCOCCn1c(=O)[nH]c2cc(C(=O)N(C)Cc3ccno3)ccc21
cytotoxicity at 10 µM: -1.79%

Clc1cccc(Cl)c1-c1nnc(CNCCn2cccn2)o1
cytotoxicity at 10 µM: -6.46%

Cc1nc(CNCC2CN(C)CCO2)cs1 (centres undefined)
cytotoxicity at 10 µM: -9.16%

Cc1nn(C)c(C)c1CCn1cncc1-c1ccc2c(c1)CC(C)N2C (centres undefined)
cytotoxicity at 10 µM: -0.168%

Cc1nc(CO[C@H]2CN(C(=O)c3ccc[nH]3)[C@@H]3COC[C@H]23)cs1
cytotoxicity at 10 µM: -110%

CCC(CO)N(Cc1ccco1)C(=O)c1cccnc1NC (centres undefined)
cytotoxicity at 10 µM: 1.64%

CCn1cnnc1CNC(=O)N(C)C(C)c1cccs1 (centres undefined)
cytotoxicity at 10 µM: -15.9%

Cc1ccsc1C(=O)NC(C)c1ccc2c(c1)CCC(=O)N2 (centres undefined)
cytotoxicity at 10 µM: -12.4%

Cc1ccc(S(=O)(=O)NC(=O)CCC(F)(F)F)cc1N(C)C
cytotoxicity at 10 µM: -3.79%

CN(CC(=O)Nc1cnn(-c2ccccc2S(C)(=O)=O)c1)C1CC1
cytotoxicity at 10 µM: 0.315%

Cc1cnn(CCCNCc2csc(COc3ccccc3)n2)c1
cytotoxicity at 10 µM: 5.34%

C=C(C)CSc1nnc(CCNC(=O)OC(C)(C)C)o1
cytotoxicity at 10 µM: 8.94%

O=C(c1cccnc1-c1ccc2c(c1)OCCO2)N1CCCC1
cytotoxicity at 10 µM: 3.82%

Cc1nnc(CSc2ccc(C(F)(F)F)cn2)o1
cytotoxicity at 10 µM: -6.51%

COc1ccccc1CC1CCCN(C(=O)c2cn[nH]c2C)C1 (centres undefined)
cytotoxicity at 10 µM: 7.61%

CS(=O)(=O)CCCNC(=O)NC1CC(c2cccc(Cl)c2)C1 (centres undefined)
cytotoxicity at 10 µM: -3.17%

Cc1ccc(C(=O)NCCNS(C)(=O)=O)c(=O)[nH]1
cytotoxicity at 10 µM: -5.3%

Cc1ccc(NC(=O)N2CCCC(N(C)C)C2)c(Br)c1 (centres undefined)
cytotoxicity at 10 µM: -3.51%

CCS(=O)(=O)CC(=O)Nc1cccc2c1CN(CC(C)C)C2
cytotoxicity at 10 µM: 2.25%

Cc1ncc(CN2CCC(N(C)Cc3noc(C4CC4)n3)C2)s1 (centres undefined)
cytotoxicity at 10 µM: -3.16%

O=C(c1ccc2c(c1)[nH]c(=O)n2C1CCCC1)N1CCC1
cytotoxicity at 10 µM: -46.4%

O=C(c1ccnc(N2CCOC(C(F)(F)F)C2)c1)N1CCCC1 (centres undefined)
cytotoxicity at 10 µM: -3.5%

CCNC(=O)N1CCCCC1CCO (centres undefined)
cytotoxicity at 10 µM: -4.27%

Cc1csc(CCNC(=O)N2CCC(C(N)=O)CC2)n1
cytotoxicity at 10 µM: -2.71%

CS(=O)(=O)c1ccc(OCCNCc2cccc(F)c2)cc1
cytotoxicity at 10 µM: -9.06%

CNc1cccc(C2CCCN(Cc3ncc[nH]3)C2)n1 (centres undefined)
cytotoxicity at 10 µM: -18%

COc1cc(N[C@@H](Cc2ccccc2)C(N)=O)ncn1
cytotoxicity at 10 µM: 10.1%

O=C(NC1CCCCC1)c1cc(Br)cnc1N1CCCCC1
cytotoxicity at 10 µM: 2.22%

COCc1ccc(C(=O)N2CCCN(Cc3ccc(F)cc3)CC2)s1
cytotoxicity at 10 µM: -1.78%

CNC(=O)[C@@]12CCO[C@@H]1CCN(Cc1c(C)noc1C)C2
cytotoxicity at 10 µM: -70.5%

NC(=O)CN1CC2(CCC1=O)CCN(Cc1cc(F)cc(F)c1)CC2
cytotoxicity at 10 µM: 7.1%

Cc1ccc2c(c1)c(CNC(C)Cn1ccnc1)nn2C (centres undefined)
cytotoxicity at 10 µM: -6.14%

CC(C)(C)c1nc(CN2CCC3(CCCO3)CCC2=O)no1 (centres undefined)
cytotoxicity at 10 µM: -4.57%

O=C(N[C@H]1CN(Cc2cccs2)[C@@H]2CCCO[C@H]12)c1cccnc1
cytotoxicity at 10 µM: -5.24%

FC(F)(F)CCc1ccnc(NC2CCOC2)n1 (centres undefined)
cytotoxicity at 10 µM: 16.4%

Cc1noc2ncc(C(=O)N3CCCC3c3cnn(C)c3)cc12 (centres undefined)
cytotoxicity at 10 µM: -6.2%

Cc1cc2[nH]c(CN3CCCCC3c3cccc(F)c3)cc(=O)n2n1 (centres undefined)
cytotoxicity at 10 µM: 1.29%

C[C@H]1C[C@@H]2CCN(Cc3ccccn3)C[C@H]2O1
cytotoxicity at 10 µM: 5.66%

CN(CCc1ccccn1)C(=O)Cn1cc(-c2ccccc2)nn1
cytotoxicity at 10 µM: 0.788%
